From PubChem BioAssay
The source made the active and inactive calls.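 The calls were made as follows, unless noted: active = fluorescence slope higher than the sample average by over 3 SD (cut at about -0.22 in these data, passing the limit was not always enough); inactive = the rest.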

Columns and labels:
[1] = inhibitors of TNFa-induced NFkB p65 translocation, primary screen, imaging, HUVEC, MLSMR starter and 10KST1 sets (AID 438;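 active = inhibition above 20% together with a positive visual image hit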;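 also: compound added about 3h40 before a 20 min TNFalpha stimulation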;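 as to inhibition: signal is the nuclear over cytoplasmic p65 intensity ratio per well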); conditions: HUVEC TNFa-induced p65 nuclear translocation; cell count: measured here: nuclei count (cytotoxicity indicator), at 2.08 µM; inhibition: at 2 µM, stronger effect = higher value, 0% TNFa-plus-vehicle, 100% no-TNFa wells
[2] = inhibitors of E-selectin induction by TNFa, primary screen, imaging, HUVEC, immunofluorescence, MLSMR starter and 10KST1 sets (AID 487;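 active = visually confirmed hit in the image check and inhibition above 20%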;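 as to inhibition: signal is fraction of cell area covered by stained E-selectin grains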;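 as to nuclei count: 100% = median nuclei count of all wells on the same plate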); conditions: HUVEC TNFalpha-induced E-selectin immunofluorescence imaging, at 2 µM; inhibition: stronger effect = higher value; nuclei count: measured here: cell number, toxicity
[3] = DUSP6 inhibitors restoring Erk phosphorylation by chemical complementation, primary imaging in DUSP6-transfected HeLa (AID 609;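 active = compounds giving at least 50% inhibition in the cell-based MKP-3 phosphatase rescue imaging test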;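 as to inhibition: phospho-Erk level distribution per well compared with pooled transfected vehicle control wells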); conditions: HeLa MKP-3 transfected, phospho-Erk imaging KS statistic, at 10 µM, cells stimulated with TPA for 15 min
[4] = biological target: Dual specificity protein phosphatase 6 (Homo sapiens) (UniProt Q16828); assay: as above; conditions: HeLa MKP-3 transfected, phospho-Erk imaging KS statistic; at 10 µM; stronger effect = higher value; cells stimulated with TPA for 15 min
[5] = biological target: Voltage-gated potassium channel subunit beta-2 (Rattus norvegicus) (UniProt P62483); assay: KvBeta enzyme negative modulators, primary screen, biochemical, NADPH fluorescence (AID 622); conditions: recombinant KvBeta, 4-cyanobenzaldehyde reduction, at 10 µM, stronger effect = higher value;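 also: slope of raw intensity against log time taken from 70 to 1610 s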
[6] = biological target: Voltage-gated potassium channel subunit beta-2 (Rattus norvegicus) (UniProt P62483); assay: KvBeta positive modulators, primary screen, biochemical, NADPH fluorescence (AID 623;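 active = NADPH fluorescence slope more negative than the mean of all samples by about 3 SD, 99.7% confidence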;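 also: fluorescence intensity change per second fitted from 20 to 320 s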); conditions: Recombinant KvBeta, NADPH fluorescence decrease slope, 10 min; at 10 µM; stronger effect = lower value
[7] = biological target: Muscarinic acetylcholine receptor M4 (Homo sapiens) (UniProt P08173); assay: compounds altering M4/GIRK thallium flux, either direction, primary screen, M4 allosteric agonist project, cell-based, HEK293 M4/GIRK, BTC-AM (AID 625;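 active = fluorescence slope after compound addition differing from the mean of all tested samples at 99.7% confidence, mostly higher but some lower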;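 also: thallium influx through GIRK channels coupled to M4 in HEK293 cells with BTC-AM dye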); conditions: at 10 µM, actives lie on both sides
Method in brief: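 Material – HEK293 cells with M4 receptor and GIRK channels · Buffer or medium – pH 7.3 thallium assay buffer · Doses – one dose, 10 µM final · Timing – cells overnight at 37 °C, BTC-AM loading 1 h, reads 2 min total · Measured by – kinetic fluorescence with BTC-AM dye · Controls – carbachol and DMSO controls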

[8] = inhibitors of larval lipid processing in zebrafish, primary screen, whole organism, PED6 fluorescence, gall bladder and intestine (AID 686;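 active = a full or partial loss of lipid-probe fluorescence in the fish gall bladder, intestine or both, judged by eye; inactive = no fluorescence loss, or compound toxic to the fish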;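 also: larvae 5 to 7 days old with five fish per well; signal comes from phospholipase A2 cleavage of quenched PED6 carried via bile; overnight exposure to compound and PED6 before scoring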); conditions: Zebrafish larvae PED6 lipid processing, fluorescence scoring; screened at 20 µM (by protocol)
Method in brief: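 system = live zebrafish larvae aged 5-7 days, whole organism | probe or stimulus = ingested quenched lipid PED6 at 100 nM | doses = 20 µM single dose | timing = overnight exposure | detection = fluorescence microscopy with visual scoring of gall bladder and intestine | read-out = visual per-well fluorescence inhibition score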

[9] = inhibitors of Chlamydomonas gravitaxis, primary screen, whole organism, Chlamydomonas reinhardtii, WT vs cilia-less mutant, absorbance, 96-well (AID 463189;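 active = inhibition at or above 50% relative to wild type and mutant plate controls; inactive = inhibition below 50%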;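 also: 0% = wild type cc124 cells in DMSO and 100% = ciliumless bld1 mutant cells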); conditions: OD600 absorbance, 2 days, at 10 µM, stronger effect = higher value
[10] = measured here: cell density z-score
[11] = measured here: nuclear c-Myc green intensity z-score
[12] = measured here: nuclear pErk red intensity z-score, stronger effect = higher value

Dual specificity protein phosphatase 6 (Homo sapiens), sequence (Q16828 whole entry, looked up): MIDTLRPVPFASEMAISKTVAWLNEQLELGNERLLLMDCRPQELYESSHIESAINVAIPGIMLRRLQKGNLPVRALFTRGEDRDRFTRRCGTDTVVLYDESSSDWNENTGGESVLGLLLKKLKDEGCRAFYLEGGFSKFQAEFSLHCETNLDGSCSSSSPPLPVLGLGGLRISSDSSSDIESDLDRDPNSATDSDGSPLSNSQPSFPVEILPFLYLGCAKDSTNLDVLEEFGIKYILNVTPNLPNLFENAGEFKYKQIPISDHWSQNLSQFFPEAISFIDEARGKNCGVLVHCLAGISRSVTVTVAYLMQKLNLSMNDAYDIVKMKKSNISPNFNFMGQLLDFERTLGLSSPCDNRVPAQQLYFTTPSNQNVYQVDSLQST
Muscarinic acetylcholine receptor M4 (Homo sapiens), sequence (P08173 whole entry, looked up): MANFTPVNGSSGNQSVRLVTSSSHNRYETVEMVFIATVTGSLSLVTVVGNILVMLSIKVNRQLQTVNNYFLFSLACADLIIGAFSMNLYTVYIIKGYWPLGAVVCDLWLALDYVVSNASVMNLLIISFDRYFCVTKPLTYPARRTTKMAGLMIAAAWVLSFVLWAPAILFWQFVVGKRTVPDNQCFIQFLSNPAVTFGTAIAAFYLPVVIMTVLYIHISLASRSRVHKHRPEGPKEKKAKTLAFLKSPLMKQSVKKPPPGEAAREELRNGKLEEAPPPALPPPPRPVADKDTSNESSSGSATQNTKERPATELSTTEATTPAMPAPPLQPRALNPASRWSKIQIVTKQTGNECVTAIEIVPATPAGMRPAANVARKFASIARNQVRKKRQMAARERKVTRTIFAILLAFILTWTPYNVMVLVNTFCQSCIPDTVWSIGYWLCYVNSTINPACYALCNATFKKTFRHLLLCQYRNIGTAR
Voltage-gated potassium channel subunit beta-2 (Rattus norvegicus), sequence (P62483 whole entry, looked up): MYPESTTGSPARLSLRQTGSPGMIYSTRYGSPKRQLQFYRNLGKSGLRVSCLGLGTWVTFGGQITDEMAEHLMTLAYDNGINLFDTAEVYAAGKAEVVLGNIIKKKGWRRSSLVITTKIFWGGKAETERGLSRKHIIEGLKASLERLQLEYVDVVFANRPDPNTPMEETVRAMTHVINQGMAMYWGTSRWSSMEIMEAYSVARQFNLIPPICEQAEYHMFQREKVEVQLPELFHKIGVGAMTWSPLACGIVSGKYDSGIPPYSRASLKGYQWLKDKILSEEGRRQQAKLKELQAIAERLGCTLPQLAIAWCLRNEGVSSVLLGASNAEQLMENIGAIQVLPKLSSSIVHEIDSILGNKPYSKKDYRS

| SMILES | cell count [1] | inhibition [1] | inhibition [2] | nuclei count [2] | z-score [3, 10] | z-score [3, 11] | z-score [3, 12] | inhibition [4] | fluorescence slope [5] | NADPH fluorescence slope [6] | fluorescence slope [7] | outcome [8] | inhibition [9] |
| --- | --- | --- | --- | --- | --- | --- | --- | --- | --- | --- | --- | --- | --- |
| C/C(=N\O)c1c(C)c2ccccc2n1C | 553 | -7.3% (inactive) | -33% (inactive) | 155% | 0.633 | -0.875 | 0.794 | 11.9% (inactive) | -0.374 (inactive) | -3.2e-05 (inactive) | 0.00461 (inactive) | inactive | 15.1% (inactive) |
| COc1ccc(C2Nc3ccccc3C(=O)N2Cc2ccco2)cc1CN1C(=O)c2ccccc2C1=O (configuration not stated) | 691 | -6.9% (inactive) | 20.3% (inactive) | 132% | 0.751 | -1.72 | 0.41 | 9.07% (inactive) | -0.461 (inactive) | -4.4e-05 (inactive) | 0.00497 (inactive) | inactive | 8.71% (inactive) |
| Cn1c(=O)c2c(nc(NCc3ccc4c(c3)OCO4)n2Cc2ccccc2Cl)n(C)c1=O | 634 | -6% (inactive) | -29.1% (inactive) | 104% | 0.0435 | 2.04 | 0.82 | -2.09% (inactive) | -0.41 (inactive) | -9.6e-06 (inactive) | 0.00449 (inactive) | inactive | -8.68% (inactive) |
| CN(C)c1nc(OCCNC(=O)Nc2ccccc2)nc(N(C)C)n1 | 519 | -7.6% (inactive) | -47.8% (inactive) | 104% | 0.724 | -0.537 | -0.187 | 5.42% (inactive) | -0.522 (inactive) | 5.3e-05 (inactive) | 0.00455 (inactive) | inactive | 36.3% (inactive) |
| CCCCC(CCC(=O)Nc1ccc(C(=O)OCC)cc1)C(=O)O (configuration not stated) | 378 | -11.3% (inactive) | -153% (inactive) | 159% | -0.634 | -1.85 | 0.598 | -0.608% (inactive) | -0.468 (inactive) | -0.000129 (inactive) | 0.00338 (inactive) | inactive | 5.13% (inactive) |
| COc1ccc(/C(O)=C2\C(=O)C(=O)N(Cc3ccco3)C2c2cc(OC)ccc2OC)cc1 (configuration not stated) | 613 | -13.1% (inactive) | -6% (inactive) | 161% | 0.378 | -0.392 | -0.39 | 5.42% (inactive) | -0.452 (inactive) | -1.6e-05 (inactive) | 0.00573 (inactive) | inactive | -2.62% (inactive) |
| Cn1c(NCc2ccccc2)nc2c1c(=O)n(Cc1ccc(Br)cc1)c(=O)n2C | 696 | -21.9% (inactive) | -78.3% (inactive) | 171% | 0.333 | 0.526 | 0.876 | 13.9% (inactive) | -0.47 (inactive) | -5.2e-05 (inactive) | 0.00559 (inactive) | inactive | 36.1% (inactive) |
| COc1ccc(C(O)C(CN2CCOCC2)c2ccccc2)cc1 (configuration not stated) | 393 | -2.8% (inactive) | -22.6% (inactive) | 144% | -0.497 | -1.2 | 2.05 | -2.59% (inactive) | -0.44 (inactive) | -0.00013 (inactive) | 0.00559 (inactive) | inactive | -3.86% (inactive) |
| Cc1cc(=O)oc(C)c1C(=O)NCCc1ccccc1 | 661 | 9.3% (inactive) | -1% (inactive) | 109% | -0.903 | 1.05 | 0.63 | 5.35% (inactive) | -0.433 (inactive) | -4.2e-05 (inactive) | 0.00484 (inactive) | inactive | -7.3% (inactive) |
| Cc1cccn2c(=O)c3cc(C(=O)NCc4cccnc4)c(=N)n(C)c3nc12 | 734 | 7.8% (inactive) | -3.9% (inactive) | 154% | -0.252 | 0.503 | 1.16 | 7.83% (inactive) | -0.403 (inactive) | -4.4e-05 (inactive) | 0.00535 (inactive) | inactive | 2.07% (inactive) |
| COc1cc(=O)[nH]c(=O)n1CC(=O)c1ccccc1 | 719 | -7.7% (inactive) | -4.5% (inactive) | 160% | -0.792 | 1.02 | 1.07 | -2.09% (inactive) | -0.452 (inactive) | -3.7e-05 (inactive) | 0.00585 (inactive) | inactive | -0.879% (inactive) |
| CCOC(=O)NC(Nc1cc(C)on1)(C(F)(F)F)C(F)(F)F | 705 | -7.9% (inactive) | -70% (inactive) | 169% | -0.319 | 1.98 | 0.812 | -11.4% (inactive) | -0.465 (inactive) | -3.9e-05 (inactive) | 0.00511 (inactive) | inactive | -3.89% (inactive) |
| CCCCC(=O)C1CCN(Cc2ccccc2)CC1 | 371 | -0.5% (inactive) | 19.3% (inactive) | 177% | 0.378 | 0.471 | 0.337 | -0.584% (inactive) | -0.469 (inactive) | -0.000111 (inactive) | 0.00375 (inactive) | inactive; toxic | 126% (active) |
| CCc1c(C)c2cc(Cl)c(O)c(CN3CCCCC3)c2oc1=O | 634 | -3.5% (inactive) | 6.3% (inactive) | 174% | 0.309 | 0.0643 | -0.532 | -10.6% (inactive) | -0.0112 (inactive) | -2.8e-08 (inactive) | 0.00604 (inactive) | inactive | -1.88% (inactive) |
